From PubChem BioAssay
Autophagy HCS = alters autophagy in cells. 0.98% of 190,000 active. MEF GFP-LC3 puncta imaging; test concentration mostly 10 µM. calls only at 10 µM (by protocol);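 active means percentage of spot-positive cells more than 3 SD above its plate mean, without a fluorescence outlier flag or 80% toxicity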;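 further: spot-positive cell cutoff set from DMSO-treated cells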
Dynein transport = blocks dynein driven cargo transport along microtubules; 3617.4 mouse cells, GR-EGFP nuclear translocation imaging; test concentration mostly 20 µM; stimulated with dexamethasone, 1 µM; hits give low values; 0.47% of 220,000 active; z-score, hits read low;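 active means plate z-score of nuclear minus cytoplasmic receptor signal below a set negative limit, without overly bright fluorescence or cell loss, cut at about -3.5 in these data, passing the limit was not always enough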;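 further: z-score of nuclear minus cytoplasmic ring GR-EGFP intensity difference per well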
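Buffer or medium – tet-free medium with charcoal-stripped serum · Signal – automated 10x imaging of fixed Hoechst-stained cells · Also added – dexamethasone agonist, 1.0 µM final, for 30 min · Incubation – induction 48 h, compound 1 h, agonist 30 min · Read-out – GR-EGFP nuclear translocation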
Lmaj promast = reduces viability of Leishmania major promastigotes; resazurin fluorescence viability; inhibition, % at 10 µM; 9% of 200,000 active; AID 1063; in the data active means inhibition above about 50%;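 further: promastigotes grown with compound for 44 hours at 28 °C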
HCT116 bCat-KO = beta-catenin-lacking colon tumor cell growth suppression. 1.5% of 140,000 active. viability, % at 10 µM. HCT116 beta-catenin knockout viability, CellTiter-Glo, 60 h; hits give low values. AID 818;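 active means viability at or under a set limit, the compound median less 4 SD, cut at about 6% in these data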;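 further: 0% = Hyamine 1622 control at 20 µM and 100% = untreated cell control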
HCT116 PTEN-null = suppresses growth of cells with PTEN deletion; HCT116 PTEN-null viability, CellTiter-Glo, 60 h; hits give low values; viability, % at 10 µM; 1.2% of 140,000 active; AID 827;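 active means viability at or below a set limit, 4 SD under the median of all tested compounds, cut at about 3.7% in these data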;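 further: PTEN knockout HCT116 line with beta catenin targeted HCT116 as companion control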
Starred values were filed as active, the others as inactive; i = inactive; . = not tested or not shown; + = active, no number. Sampled rows, rich in hits. Any-hit rate of the full collection: about 9.2%.

SMILES	Autophagy HCS	Dynein transport	Lmaj promast	HCT116 bCat-KO	HCT116 PTEN-null
COc1ccc(CC(C)N2CCN(c3ccccc3)CC2)cc1OC (stereo not given)	i	-0.7	78*	63	64
Cc1ccc2cc(CCNC(=O)c3cccs3)c(=O)[nH]c2c1	i	-0.47	-9	98	94
CCCCn1cnc2c1c(=O)n(CC(=O)c1cc(C)n(C)c1C)c(=O)n2CC(C)C	i	-0.36	96*	90	92
CCCCOc1ccc(CSCCN=C(N)N)cc1	i	0.7	97*	.	.
O=C(CSc1ccccc1)Nc1ccc(N2CCN(c3ccccc3)CC2)c(F)c1	i	-0.9	-4	84	98
Cc1ccc(C(=O)N(Cc2ccc3c(c2)OCO3)Cc2nc3ccccc3c(=O)[nH]2)cc1	i	-0.28	96*	89	81
CC(=O)N=c1c(C#N)cc2c(=O)n3ccccc3nc2n1CCCOC(C)C	.	0.58	.	.	.
COc1ccc(-c2cc(-c3ccccc3O)[nH]n2)cc1	i	-1.2	99*	43	47
O=C(CSc1nc2ccccc2[nH]1)Nc1ccc2c(c1)CCC2	i	1.1	76*	95	85
COc1ccc(N2CCN(C(c3cc(OC)ccc3OC)c3nnnn3CC3CCCO3)CC2)cc1 (stereo not given)	i	2.8	0	0.9*	0.7*
Cc1nnc(SCC(=O)Nc2ccc(Cl)cn2)s1	i	0.25	57*	94	95
COC(=O)c1nn(-c2ccc(Cl)cc2)c(=O)cc1Sc1ccccn1	i	0.21	-4	84	106
CCOC(=O)/C=c1\s/c(=C\c2ccc3cc(OC)ccc3c2)c(=O)n1CC(=O)NCc1ccc2c(c1)OCO2	+	-0.54	-4	.	.
CC(C)Cn1c(N)c(S(=O)(=O)c2cccs2)c2nc3ccccc3nc21	i	-0.13	23	78	87
CCN(CC)CCNC(=O)CSc1c2c(nc3cc(Cl)ccc13)CCCC2	i	-3.9*	101*	.	.
CCn1c(=O)oc2cc(NC(=O)CCl)ccc21	i	0.09	70*	.	.
COc1ccc(C2Nc3ccccc3C(=O)N2NS(=O)(=O)c2ccccc2)cc1 (stereo not given)	i	-0.14	4	.	.
CNc1oc(Cc2cccc3ccccc23)nc1C#N	i	-1.5	2	101	114
CCOc1ccc(NC(=S)N2CCCN(Cc3cc(C)ccc3C)C2)cc1	i	-0.43	39	.	.
COc1ccc2c(c1)c1nnc(SC)nc1n2C	i	-0.82	96*	92	92
CCC(=O)c1ccc(OCC(O)CN2CCCCC2)cc1 (stereo not given)	i	-2.4	66*	96	88
O=C1CCCc2c1[nH]c1ccccc21	i	-0.25	3	90	93
CCOc1ccc(NC(=O)CN2CCN(S(=O)(=O)c3ccc(Cl)cc3)CC2)cc1	i	-0.26	-6	69	60
Cc1ccc(NC(=O)/C(=C/c2ccco2)c2ccccc2)c(C)c1	i	-0.82	48	85	89
CCn1c2c(c3cc(Cl)ccc31)CCCC2=O	i	1.8	-4	85	104
SMILES	Autophagy HCS	Dynein transport	Lmaj promast	HCT116 bCat-KO	HCT116 PTEN-null
CCn1cc(C(=O)OCC(=O)c2cc(C)n(-c3ccccc3F)c2C)c(=O)c2ccc(C)nc21	i	-1.3	53*	81	82
O=C(NCC(c1cccnc1)N1CCN(c2ccccc2)CC1)c1ccco1 (stereo not given)	i	0.69	89*	.	.
CN1CCC(N(C)C(=O)/C=C/c2cn(-c3ccccc3)nc2-c2cccs2)CC1	i	3.5	101*	.	.
O=C(N/N=C/c1cc([N+](=O)[O-])ccc1O)C1C2CCCCC21 (stereo not given)	i	0.34	92*	.	.
O=[N+]([O-])c1ccc(Sc2nc3ccccc3o2)c([N+](=O)[O-])c1	i	-1.8	19	1.9*	1.4*
O=C(c1ccc2c(c1)OCO2)N(c1ccccc1)C1C=CS(=O)(=O)C1 (stereo not given)	i	-0.15	-7	98	96
COCCNC(=O)COc1cccc(Oc2ccccc2)c1	i	-0.65	-8	85	86
COCCNCCCOc1ccc(C(C)(C)c2ccccc2)cc1	i	0.09	99*	70	81
CCOc1cc(NC(=S)NCCCN2CCOCC2)c(OCC)cc1NC(=O)c1ccc(C)cc1	i	1.2	22	.	.
CCn1c(/C=C/Nc2ccccc2)[n+](CC)c2ccc(Cl)cc21	i	0.0024	91*	47	47
CCCCC(=O)Nc1nc(C)c(-c2csc(Nc3cc(OC)ccc3OC)n2)s1	i	-0.51	73*	50	46
O=C(O)c1cccc(-n2nnnc2SCc2ccccc2Cl)c1	i	-0.51	-9	.	.
CC(=O)Nc1ccc(N2CC(C)(C)C2=O)cc1	i	-0.72	-9	.	.
O=[N+]([O-])c1ccc(/C=N/Nc2nc(N3CCOCC3)nc(N3CCOCC3)n2)cc1	i	-0.72	-4	.	.
Cc1cccc(C(C)C)c1NC(=O)COC(=O)c1cccc(S(=O)(=O)N2CCc3ccccc3C2)c1	i	-0.21	-7	100	105
C=CCNC(=S)Nc1c(N)n(C)c(=O)n(C)c1=O	.	0.21	.	.	.
O=[N+]([O-])c1ccccc1/C=C/CN1CCCCC1	i	-1.5	75*	96	96
CCOC(=O)C1CCN(C(=O)/C=C/c2ccc(OC)cc2)CC1	i	0.2	-2	102	106
COC(=O)c1ccc(C)c(NC(=O)CN(c2ccccc2)S(=O)(=O)N(C)C)c1	i	1.4	3	.	.
CCN(CC)S(=O)(=O)c1cccc(-c2n[nH]c(=S)n2Cc2ccccc2)c1	i	-1.2	100*	.	.
OCCNCCCCOc1ccc(OCc2ccccc2)cc1	i	0.0071	100*	68	63
Cc1sc(NC(=O)c2ccccc2)c(C(c2ccc(Cl)cc2)N2CCN(CCO)CC2)c1C (stereo not given)	i	-0.56	95*	27	30
CN(C)c1ccc(/C=N/NC(=O)C2COc3ccccc3O2)o1 (stereo not given)	i	-1.3	-6	98	97
O=C(OC(C(=O)Nc1ccc([N+](=O)[O-])cc1Br)c1ccccc1)c1ccccc1 (stereo not given)	i	-0.52	100*	.	.
CSCCNC(=O)c1ccc(OC2CCN(CCc3ccccc3)CC2)cc1	i	-0.51	7	.	.
COc1ccc(S(=O)(=O)Nc2ccc3c(c2)OCCO3)cc1Cl	i	2.1	71*	87	84
